Where two headings read alike, the source gives them in different places.
How the values were obtained:
[1] = format: in vivo, human
[2] = format: in vivo, human; remark: listed apart in the source
Procedure, shortened: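 Open-label, fixed-sequence, two-period study in 26 healthy subjects. A single oral 150 mg dose was given alone, then the morning after the last of 7 daily oral 600 mg co-drug doses. Doses were ≥14 days apart. Plasma sampled pre-dose to 72 h and assayed by LC-MS/MS. Cmax observed; AUC by linear-up/log-down trapezoidal rule; log values analysed by ANOVA (treatment fixed, subject random), giving geometric mean ratios with 90% CIs.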

[3] = Ketoconazole study: safety and tolerability; format: in vivo, human; conditions: for Subjects with abdominal pain upper / Subjects with any AE (s) / Subjects with back pain / Subjects with dizziness / Subjects with dry mouth / Subjects with excoriation / Subjects with fatigue / Subjects with headache / Subjects with nasopharyngitis / Subjects with ocular hyperemia / Subjects with puncture site induration / Subjects with puncture site pain: nintedanib 50 mg single dose, ketoconazole 400 mg once daily for 3 days
Procedure, shortened: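 Healthy subjects in an open-label 2-way crossover with randomized sequences. The pilot period had 8 subjects and the main period 26 further subjects. Nintedanib 50 mg was given alone and after ketoconazole 400 mg once daily for 3 days (1 h after the last dose in the pilot), with ≥14 days between nintedanib doses. AEs from one drug intake to the next, washout included, were assigned to that treatment period (nintedanib, ketoconazole, or both). Labs, vital signs, 12-lead ECG and physical exam were also recorded.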

[4] = Rifampicin study: safety and tolerability; format: in vivo, human; conditions: for Subjects with any AE (s) / Subjects with chromaturia / Subjects with cough / Subjects with dermatitis contact / Subjects with diarrhea / Subjects with dizziness / Subjects with dysphagia / Subjects with eye pain / Subjects with fatigue / Subjects with feces discolored / Subjects with feeling hot / Subjects with flatulence / Subjects with headache / Subjects with influenza / Subjects with laceration / Subjects with nausea / Subjects with night sweats / Subjects with oropharyngeal pain / Subjects with pollakiuria / Subjects with rhinitis / Subjects with vessel puncture site paresthesia: nintedanib 150 mg single dose, rifampicin 600 mg once daily for 7 days
Procedure, shortened: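 26 healthy subjects in an open-label, two-period, fixed-sequence design. A single oral nintedanib 150 mg dose was given alone, then again the morning after the last oral rifampicin 600 mg once-daily dose (7 days), with ≥14 days between nintedanib doses. AEs within 72 h of each nintedanib dose were assigned to that period. AEs later than 72 h after nintedanib alone and before rifampicin started were counted as washout. Labs, vital signs, 12-lead ECG and physical exam were also assessed.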

[5] = cited from earlier work
CYP = conditions: in vitro; cited from earlier work
esterases = conditions: in vitro; cited from earlier work
p-glycoprotein (P-gp) = conditions: cited from earlier work
[6] = co-administration with ketoconazole
[7] = test nintedanib 50 mg + ketoconazole 400 mg vs reference nintedanib 50 mg
[8] = co-administration with rifampicin
[9] = test nintedanib 150 mg + rifampicin 600 mg vs reference nintedanib 150 mg
[10] = single dose of nintedanib alone and with ketoconazole
[11] = single dose of nintedanib alone and with rifampicin

COC(=O)c1ccc2c(c1)NC(=O)/C2=C(\Nc1ccc(N(C)C(=O)CN2CCN(C)CC2)cc1)c1ccccc1 [Nintedanib]
Effect on tmax and t½ of nintedanib ([1]; co-administration of ketoconazole): unaffected
Increase in exposure to nintedanib based on AUC [1, 6]: about 1.6 fold
Increase in exposure to nintedanib based on Cmax [1, 6]: ~1.7 fold
Tmax ([1]; human, plasma, oral): 3 h
half-life ([1]; human, plasma, oral): 15.6 h
AUC(0-inf) ([1]; human, plasma, po, 50 mg): 38.6 ng·h/mL
AUC(0-t) ([1]; human, plasma, po, 50 mg): 35.7 ng·h/mL
Cmax ([1]; human, plasma, po, 50 mg): 4.19 ng/mL
half-life ([1]; human, plasma, po, 50 mg): 18.1 h
Exposure to nintedanib (AUC0–∞, Cmax, AUC0–tz) higher when co-administered with ketoconazole than alone ([1]; nintedanib 50 mg, ketoconazole 400 mg once daily for 3 days): 1.6–1.7 fold
Relative bioavailability, GMR (90% CI) of AUC0–tz [1, 7]: 168.1 (155.3–182.0) %
Relative bioavailability, GMR (90% CI) of AUC0–∞ [1, 7]: 160.5 (148.2–173.7) %
Relative bioavailability, GMR (90% CI) of Cmax [1, 7]: 179.6 (157.6–204.8) %
Effect on tmax and t½ of nintedanib ([2]; co-administration of rifampicin): unaffected
Reduction of exposure to nintedanib based on AUC [2, 8]: about 50%
Reduction of exposure to nintedanib based on Cmax [2, 8]: ~60%
Tmax ([2]; human, plasma, oral): 4 h
half-life ([2]; human, plasma, oral): 23.4 h
AUC(0-inf) ([2]; human, plasma, po, 150 mg): 183 ng·h/mL
AUC(0-t) ([2]; human, plasma, po, 150 mg): 173 ng·h/mL
Cmax ([2]; human, plasma, po, 150 mg): 22.1 ng/mL
half-life ([2]; human, plasma, po, 150 mg): 22.5 h
Relative bioavailability, GMR (90% CI) of AUC0–tz [2, 9]: 50.0 (46.9–53.3) %
Relative bioavailability, GMR (90% CI) of AUC0–∞ [2, 9]: 50.1 (47.2–53.3) %
Relative bioavailability, GMR (90% CI) of Cmax [2, 9]: 59.8 (53.8–66.4) %
Subjects with abdominal pain upper [3]: 0 n (%)
Subjects with any AE (s) [3]: 8 (25.8) n (%)
Subjects with back pain [3]: 0 n (%)
Subjects with dizziness [3]: 1 (3.2) n (%)
Subjects with dry mouth [3]: 0 n (%)
Subjects with excoriation [3]: 0 n (%)
Subjects with fatigue [3]: 1 (3.2) n (%)
Subjects with headache [3]: 5 (16.1) n (%)
Subjects with nasopharyngitis [3]: 2 (6.5) n (%)
Subjects with ocular hyperemia [3]: 1 (3.2) n (%)
Subjects with puncture site induration [3]: 0 n (%)
Subjects with puncture site pain [3]: 0 n (%)
Serious AEs [3, 10]: No serious AEs
Tolerability [3, 10]: well tolerated
Subjects with any AE (s) [4]: 5 (19.2) n (%)
Subjects with chromaturia [4]: 0 n (%)
Subjects with cough [4]: 0 n (%)
Subjects with dermatitis contact [4]: 0 n (%)
Subjects with diarrhea [4]: 5 (19.2) n (%)
Subjects with dizziness [4]: 0 n (%)
Subjects with dysphagia [4]: 0 n (%)
Subjects with eye pain [4]: 0 n (%)
Subjects with fatigue [4]: 0 n (%)
Subjects with feces discolored [4]: 0 n (%)
Subjects with feeling hot [4]: 0 n (%)
Subjects with flatulence [4]: 0 n (%)
Subjects with headache [4]: 1 (3.8) n (%)
Subjects with influenza [4]: 0 n (%)
Subjects with laceration [4]: 0 n (%)
Subjects with nausea [4]: 0 n (%)
Subjects with night sweats [4]: 0 n (%)
Subjects with oropharyngeal pain [4]: 0 n (%)
Subjects with pollakiuria [4]: 0 n (%)
Subjects with rhinitis [4]: 0 n (%)
Subjects with vessel puncture site paresthesia [4]: 0 n (%)
Serious AEs [4, 11]: No serious AEs
Tolerability [4, 11]: well tolerated
Terminal half-life [5]: 10 to 15 h
Volume of distribution ([5]; geometric mean): 1050 L
Percentage absorbed ([5]; nintedanib 100 mg in healthy volunteers, estimated): 23%
Absolute bioavailability ([5]; nintedanib 100 mg in healthy volunteers): approximately 5%
Time to maximum plasma concentration ([5]; oral administration): 2 to 4 h
Time to steady state ([5]; oral dosing): ≤ 7 days
Share of CYP-dependent metabolism (CYP): about 5%
Share of ester cleavage (esterases): about 25%
Substrate for p-glycoprotein (P-gp) (p-glycoprotein (P-gp)): substrate

CO[C@H]1/C=C/O[C@@]2(C)Oc3c(C)c(O)c4c(O)c(c(/C=N/N5CCN(C)CC5)c(O)c4c3C2=O)NC(=O)/C(C)=C\C=C\[C@H](C)[C@H](O)[C@@H](C)[C@@H](O)[C@@H](C)[C@H](OC(C)=O)[C@@H]1C [Rifampicin]
Subjects with any AE (s) [4]: 25 (100) n (%)
Subjects with chromaturia [4]: 25 (100) n (%)
Subjects with cough [4]: 1 (4.0) n (%)
Subjects with dermatitis contact [4]: 0 n (%)
Subjects with diarrhea [4]: 1 (4.0) n (%)
Subjects with dizziness [4]: 2 (8.0) n (%)
Subjects with dysphagia [4]: 1 (4.0) n (%)
Subjects with eye pain [4]: 1 (4.0) n (%)
Subjects with fatigue [4]: 2 (8.0) n (%)
Subjects with feces discolored [4]: 3 (12.0) n (%)
Subjects with feeling hot [4]: 1 (4.0) n (%)
Subjects with flatulence [4]: 2 (8.0) n (%)
Subjects with headache [4]: 5 (20.0) n (%)
Subjects with influenza [4]: 0 n (%)
Subjects with laceration [4]: 1 (4.0) n (%)
Subjects with nausea [4]: 1 (4.0) n (%)
Subjects with night sweats [4]: 1 (4.0) n (%)
Subjects with oropharyngeal pain [4]: 0 n (%)
Subjects with pollakiuria [4]: 1 (4.0) n (%)
Subjects with rhinitis [4]: 1 (4.0) n (%)
Subjects with vessel puncture site paresthesia [4]: 0 n (%)

CC(=O)N1CCN(c2ccc(OCC3COC(Cn4ccnc4)(c4ccc(Cl)cc4Cl)O3)cc2)CC1 (centres unmarked) [Ketoconazole]
Subjects with abdominal pain upper [3]: 1 (2.9) n (%)
Subjects with any AE (s) [3]: 3 (8.8) n (%)
Subjects with back pain [3]: 0 n (%)
Subjects with dizziness [3]: 0 n (%)
Subjects with dry mouth [3]: 1 (2.9) n (%)
Subjects with excoriation [3]: 0 n (%)
Subjects with fatigue [3]: 0 n (%)
Subjects with headache [3]: 2 (5.9) n (%)
Subjects with nasopharyngitis [3]: 0 n (%)
Subjects with ocular hyperemia [3]: 0 n (%)
Subjects with puncture site induration [3]: 0 n (%)
Subjects with puncture site pain [3]: 0 n (%)

Source: publication PMC6133080 (European Journal of Drug Metabolism and Pharmacokinetics, 2018)
